Experimental data reported in PMC8210434 (ACS Omega, 2021).

How the values were obtained:
CCI rats = assay: Chronic constriction injury; assay type: in vivo, Sprague–Dawley rats; details: orally dosed
human AT1R = target: T1, human AT1R (Homo sapiens, UniProt P30556); assay: AT1R competitive binding assay; details: 10 μM
T1 sequence (P30556 1-359): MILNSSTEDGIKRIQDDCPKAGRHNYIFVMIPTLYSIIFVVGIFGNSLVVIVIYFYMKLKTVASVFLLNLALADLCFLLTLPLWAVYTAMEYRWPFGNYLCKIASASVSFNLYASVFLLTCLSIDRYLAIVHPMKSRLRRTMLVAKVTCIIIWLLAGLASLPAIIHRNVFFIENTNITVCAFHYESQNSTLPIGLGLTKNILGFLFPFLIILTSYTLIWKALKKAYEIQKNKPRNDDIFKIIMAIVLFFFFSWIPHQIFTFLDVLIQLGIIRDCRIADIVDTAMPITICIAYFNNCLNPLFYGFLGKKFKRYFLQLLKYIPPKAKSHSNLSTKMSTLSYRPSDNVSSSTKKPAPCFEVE

[1] = Liver microsome stability assay, rat; assay type: in vitro ADME; details: liver microsomes, pH 7.4
[2] = In vivo pharmacokinetic study in rats; details: male, Sprague Dawley, rat, plasma
[3] = Liver microsome stability assay, human; assay type: in vitro ADME; details: liver microsomes, pH 7.4
[4] = Human hepatocytes metabolic stability assay; assay type: in vitro ADME; details: cryopreserved hepatocytes
[5] = Plasma protein binding by equilibrium dialysis, rat; assay type: in vitro ADME; details: pH 7.4
[6] = Plasma protein binding by equilibrium dialysis, human; assay type: in vitro ADME; details: pH 7.4
[7] = Caco-2 cell permeability assay; assay type: in vitro ADME; details: human, Caco-2, pH 7.4
CYP1A2 = target: T2, CYP1A2 (Homo sapiens, UniProt P05177); assay: CYP inhibition assay, CYP1A2; assay type: in vitro ADME
T2 sequence (P05177 1-516): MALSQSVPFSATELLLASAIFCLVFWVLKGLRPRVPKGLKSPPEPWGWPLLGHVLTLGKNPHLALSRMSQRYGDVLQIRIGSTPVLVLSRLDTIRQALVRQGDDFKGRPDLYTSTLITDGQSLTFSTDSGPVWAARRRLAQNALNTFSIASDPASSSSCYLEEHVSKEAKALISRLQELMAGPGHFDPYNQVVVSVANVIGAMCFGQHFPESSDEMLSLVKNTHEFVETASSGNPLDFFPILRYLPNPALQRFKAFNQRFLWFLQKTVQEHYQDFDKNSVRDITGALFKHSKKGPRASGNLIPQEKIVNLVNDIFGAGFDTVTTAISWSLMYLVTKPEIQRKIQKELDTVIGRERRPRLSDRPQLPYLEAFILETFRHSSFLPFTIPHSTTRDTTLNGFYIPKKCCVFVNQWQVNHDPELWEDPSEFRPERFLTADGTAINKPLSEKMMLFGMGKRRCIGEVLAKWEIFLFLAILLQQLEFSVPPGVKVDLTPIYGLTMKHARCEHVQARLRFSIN

CYP2C8 = target: T3, CYP2C8 (Homo sapiens, UniProt P10632); assay: CYP inhibition assay, CYP2C8; assay type: in vitro ADME
T3 sequence (P10632 1-490): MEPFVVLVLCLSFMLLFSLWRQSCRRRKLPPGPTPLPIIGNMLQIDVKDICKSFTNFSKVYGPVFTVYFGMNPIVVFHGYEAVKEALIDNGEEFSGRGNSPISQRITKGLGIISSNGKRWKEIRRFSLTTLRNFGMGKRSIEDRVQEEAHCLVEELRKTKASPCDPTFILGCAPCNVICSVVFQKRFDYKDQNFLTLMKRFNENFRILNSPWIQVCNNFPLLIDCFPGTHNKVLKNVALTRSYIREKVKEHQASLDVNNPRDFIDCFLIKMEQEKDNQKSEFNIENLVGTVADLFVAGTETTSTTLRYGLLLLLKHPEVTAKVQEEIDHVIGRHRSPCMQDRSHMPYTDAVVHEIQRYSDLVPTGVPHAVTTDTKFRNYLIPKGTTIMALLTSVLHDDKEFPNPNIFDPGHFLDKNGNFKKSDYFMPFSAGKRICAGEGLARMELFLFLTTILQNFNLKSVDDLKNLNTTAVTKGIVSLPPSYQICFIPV

CYP2C9 = CYP2C9 (Homo sapiens, UniProt P11712); assay: CYP inhibition assay, CYP2C9; assay type: in vitro ADME
CYP2C9, sequence (P11712 whole entry): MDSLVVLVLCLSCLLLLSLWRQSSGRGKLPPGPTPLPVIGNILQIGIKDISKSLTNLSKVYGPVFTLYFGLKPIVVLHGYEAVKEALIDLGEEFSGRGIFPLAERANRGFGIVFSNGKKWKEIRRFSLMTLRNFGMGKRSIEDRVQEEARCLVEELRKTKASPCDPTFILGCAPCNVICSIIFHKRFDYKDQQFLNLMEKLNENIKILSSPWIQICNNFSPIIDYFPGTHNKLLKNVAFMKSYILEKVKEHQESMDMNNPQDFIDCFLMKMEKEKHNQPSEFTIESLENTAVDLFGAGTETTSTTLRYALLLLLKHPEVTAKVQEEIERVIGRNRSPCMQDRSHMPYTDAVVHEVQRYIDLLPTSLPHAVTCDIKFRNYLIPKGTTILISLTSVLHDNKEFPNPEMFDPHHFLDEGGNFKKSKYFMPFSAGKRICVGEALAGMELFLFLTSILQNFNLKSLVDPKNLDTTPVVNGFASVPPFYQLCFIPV

CYP2C19 = CYP2C19 (Homo sapiens, UniProt P33261); assay: CYP inhibition assay, CYP2C19; assay type: in vitro ADME
CYP2C19, sequence (P33261 whole entry): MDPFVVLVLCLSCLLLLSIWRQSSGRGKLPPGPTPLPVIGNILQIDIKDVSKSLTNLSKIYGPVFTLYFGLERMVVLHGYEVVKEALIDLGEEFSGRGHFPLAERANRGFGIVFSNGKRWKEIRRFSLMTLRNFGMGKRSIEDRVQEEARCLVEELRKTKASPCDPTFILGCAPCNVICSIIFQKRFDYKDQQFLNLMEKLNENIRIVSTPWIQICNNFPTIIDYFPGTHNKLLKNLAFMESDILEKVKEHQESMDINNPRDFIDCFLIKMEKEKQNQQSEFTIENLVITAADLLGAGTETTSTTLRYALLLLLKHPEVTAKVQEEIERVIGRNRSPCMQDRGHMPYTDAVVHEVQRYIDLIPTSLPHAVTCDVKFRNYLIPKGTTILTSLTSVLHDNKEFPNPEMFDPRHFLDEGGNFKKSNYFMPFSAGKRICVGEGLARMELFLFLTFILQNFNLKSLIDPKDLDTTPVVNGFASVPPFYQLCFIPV

CYP2D6 = CYP2D6 (Homo sapiens, UniProt P10635); assay: CYP inhibition assay, CYP2D6; assay type: in vitro ADME
CYP2D6, sequence (P10635 whole entry): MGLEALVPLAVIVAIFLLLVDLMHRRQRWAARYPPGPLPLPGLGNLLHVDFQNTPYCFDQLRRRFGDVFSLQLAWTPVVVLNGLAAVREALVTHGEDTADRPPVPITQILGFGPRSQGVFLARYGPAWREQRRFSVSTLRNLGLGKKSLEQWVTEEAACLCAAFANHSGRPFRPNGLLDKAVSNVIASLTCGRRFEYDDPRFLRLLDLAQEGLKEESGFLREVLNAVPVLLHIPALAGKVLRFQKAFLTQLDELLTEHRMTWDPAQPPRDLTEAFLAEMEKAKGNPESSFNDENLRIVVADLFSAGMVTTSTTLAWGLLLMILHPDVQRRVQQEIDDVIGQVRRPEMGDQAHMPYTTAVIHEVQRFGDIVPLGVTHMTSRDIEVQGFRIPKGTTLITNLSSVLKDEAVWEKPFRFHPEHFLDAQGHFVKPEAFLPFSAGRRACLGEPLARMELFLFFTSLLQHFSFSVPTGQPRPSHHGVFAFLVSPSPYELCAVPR

CYP3A4 = CYP3A4 (Homo sapiens, UniProt P08684); assay: CYP inhibition assay, CYP3A4; assay type: in vitro ADME
CYP3A4, sequence (P08684 whole entry): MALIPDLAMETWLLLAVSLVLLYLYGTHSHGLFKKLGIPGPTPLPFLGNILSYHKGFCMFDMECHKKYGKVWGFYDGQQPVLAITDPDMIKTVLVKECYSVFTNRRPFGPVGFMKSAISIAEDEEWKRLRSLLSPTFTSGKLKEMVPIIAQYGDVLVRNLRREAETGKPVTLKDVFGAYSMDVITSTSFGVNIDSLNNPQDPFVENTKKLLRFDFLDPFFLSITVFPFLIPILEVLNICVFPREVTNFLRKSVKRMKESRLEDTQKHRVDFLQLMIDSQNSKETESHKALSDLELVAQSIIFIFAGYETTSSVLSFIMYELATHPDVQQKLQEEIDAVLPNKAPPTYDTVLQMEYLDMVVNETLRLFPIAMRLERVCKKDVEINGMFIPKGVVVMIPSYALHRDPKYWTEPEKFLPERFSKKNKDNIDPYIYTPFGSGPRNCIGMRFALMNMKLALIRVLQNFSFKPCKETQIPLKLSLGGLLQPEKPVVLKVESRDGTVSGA

hERG channel = hERG channel (Homo sapiens, UniProt Q12809); assay: hERG patch clamp assay; assay type: cell-based
hERG channel, sequence (Q12809 whole entry): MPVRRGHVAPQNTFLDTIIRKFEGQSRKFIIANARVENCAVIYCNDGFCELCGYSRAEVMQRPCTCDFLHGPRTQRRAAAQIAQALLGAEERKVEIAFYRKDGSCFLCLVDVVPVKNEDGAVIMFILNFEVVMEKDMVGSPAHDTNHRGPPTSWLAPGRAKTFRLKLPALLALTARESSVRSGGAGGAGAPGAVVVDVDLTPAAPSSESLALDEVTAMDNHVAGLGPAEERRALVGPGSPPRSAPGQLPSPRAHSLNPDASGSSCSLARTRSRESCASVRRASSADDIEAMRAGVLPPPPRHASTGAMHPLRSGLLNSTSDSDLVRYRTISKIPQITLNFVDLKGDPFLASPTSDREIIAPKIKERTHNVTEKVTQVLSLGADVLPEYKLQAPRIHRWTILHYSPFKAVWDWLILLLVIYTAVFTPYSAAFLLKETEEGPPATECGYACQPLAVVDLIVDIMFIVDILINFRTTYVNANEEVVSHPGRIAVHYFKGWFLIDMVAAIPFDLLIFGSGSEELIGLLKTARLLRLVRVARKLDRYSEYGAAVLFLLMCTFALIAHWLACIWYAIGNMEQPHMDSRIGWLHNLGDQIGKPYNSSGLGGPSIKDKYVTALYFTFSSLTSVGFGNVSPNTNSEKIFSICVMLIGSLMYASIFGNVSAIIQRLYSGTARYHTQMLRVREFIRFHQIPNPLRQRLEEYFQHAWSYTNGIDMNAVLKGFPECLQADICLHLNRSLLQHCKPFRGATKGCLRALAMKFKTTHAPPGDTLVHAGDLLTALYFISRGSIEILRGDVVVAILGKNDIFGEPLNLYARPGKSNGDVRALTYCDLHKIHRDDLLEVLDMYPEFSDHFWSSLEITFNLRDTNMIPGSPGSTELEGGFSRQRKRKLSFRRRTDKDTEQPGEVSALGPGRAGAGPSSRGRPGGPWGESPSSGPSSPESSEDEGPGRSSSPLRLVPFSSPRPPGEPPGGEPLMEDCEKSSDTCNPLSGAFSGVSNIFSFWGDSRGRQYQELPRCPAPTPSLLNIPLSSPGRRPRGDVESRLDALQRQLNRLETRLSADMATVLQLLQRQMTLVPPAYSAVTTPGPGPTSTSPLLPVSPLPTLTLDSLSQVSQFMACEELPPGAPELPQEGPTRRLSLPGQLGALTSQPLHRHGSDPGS

NG108-15 cells = assay: NG108-15 neurite outgrowth assay; assay type: cell-based; details: 1 μM compound, 0.1 μM angiotensin II, three days
rats = assay: Non-GLP 7-day acute rat toxicity study; assay type: in vivo, Sprague Dawley rats
Method in brief: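 Rats received test compound daily for 7 days (non-GLP) at 200, 400 and 800 mg/kg/day, alongside a vehicle group. Endpoints were adverse events, laboratory abnormalities, salivary discharge scored 1 h after dosing, and gross anatomy of kidneys, hearts and livers compared with vehicle.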

AT2R = details: read-out: IC50 measured via a radiolabeled ligand-binding assay; cited from earlier work
monkeys = details: 39 weeks of chronic dosing; cited from earlier work

## CC(C)C[C@H](CN)CC(=O)O [pregabalin]
CCI rats
  paw withdrawal threshold responsive to tactile stimulation (von Frey): significantly increased paw withdrawal threshold

## COc1ccc2c(c1OCc1ccc(OC(F)(F)F)cc1)C[C@@H](C(=O)O)N(c1nc3ccc(F)cc3o1)C2 [Compound 28]
Human AT1R
  hAT1R antagonistic activity at the highest tested concentration: none of them showed any hAT1R antagonistic activity

## COc1ccc2c(c1OCc1ccccc1)C[C@@H](C(=O)O)N(C(=O)C(c1ccccc1)c1ccccc1)C2 [EMA401]
[1]
  CLint scaled at 1 μM: […]
[2]; iv, 1 mg/kg
  clearance: […]
  half-life: […]
[2]; po, 10 mg/kg
  AUC(0-t): […]
  Cmax: […]
  bioavailability: […]
[3]
  CLint scaled at 1 μM: […]
[4]
  CLint scaled at 1 μM: […]
[5]
  fraction unbound at 6 h, 1 μM: […]
[6]
  fraction unbound at 6 h, 1 μM: […]
[7]
  Papp A→B at 90 min, 10 µM: […]
  Papp B→A at 90 min, 10 µM: […]
CYP1A2
  IC50: > 50 µM
CYP2C8
  IC50: 20 µM
CYP2C9
  IC50: 7.4 µM
CYP2C19
  IC50: > 50 µM
CYP2D6
  IC50: > 50 µM
CYP3A4
  IC50: > 50 µM
hERG channel
  IC50: […]
hERG channel; concentrations up to 10 μM
  hERG potassium channel activity: no hERG potassium channel activity
NG108-15 cells
  effect on neurite outgrowth induced by angiotensin II: abolished neurite outgrowth induced by angiotensin II
CCI rats
  paw withdrawal threshold responsive to tactile stimulation (von Frey): significantly increased paw withdrawal threshold
rats; rat, 200, 400, and 800 mg/kg/day, 1 h after dosage
  salivary discharge: in high-, medium-, and low-dose groups
rats; rat, 7 days, kidneys, hearts, livers
  gross anatomy vs vehicle group: no distinguishable gross anatomy differences
rats; rat, oral gavage, 200, 400, and 800 mg/kg/day for 7 days
  tolerability: well tolerated with no serious adverse events or significant laboratory abnormalities
AT2R
  IC50: […]
monkeys
  toxicity finding after chronic dosing: hepatotoxicity in monkeys
